Test results taken from ChEMBL document CHEMBL1821701, “Stereochemical analysis of leubethanol, an anti-TB-active serrulatane, from Leucophyllum frutescens” (2011).
Values after ≈ are worked out from the molar mass of the structure shown.

Legend:
Assay type in all cases: functional
[1] = tested on: Mycobacterium tuberculosis; experiment: Antitubercular activity against multidrug-resistant Mycobacterium tuberculosis CIBIN/UMF15:99 isolate by microplate Alamar blue assay
Method in brief: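 Modified microplate Alamar Blue assay. H37Rv ATCC 27294 is susceptible to streptomycin, isoniazid, rifampin, ethambutol and pyrazinamide. Clinical isolate CIBIN/UMF15:99 is resistant to the same five drugs. Test stocks were 2 mg/mL in 20% DMSO in Middlebrook 7H9 broth, filter-sterilized. Final concentrations ran from 100 to 0.78 µg/mL. Read-out was MIC, at least in triplicate.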

[2] = tested on: Mycobacterium tuberculosis; experiment: Antitubercular activity against multidrug-resistant Mycobacterium tuberculosis CIBIN/UMF15:99 isolate by microplate Alamar blue assay relative to rifampin
[3] = tested on: Mycobacterium tuberculosis; experiment: Antitubercular activity against multidrug-resistant Mycobacterium tuberculosis CIBIN/UMF15:99 isolate by microplate Alamar blue assay relative to streptomycin

Row | Compound | MIC [1] [µg/mL] | Ratio [2] | Ratio [3]
1 | CC[C@@H](CO)NCCN[C@@H](CC)CO [ETHAMBUTOL] | 8 (≈ 39.2 µM) | – | –
2 | NNC(=O)c1ccncc1 [ISONIAZID] | 3.1 (≈ 22.6 µM) | – | –
3 | CC(C)=CCC[C@H](C)[C@@H]1CC[C@@H](C)c2c(O)cc(C)cc21 [LEUBETHANOL] | 6.3 (≈ 22 µM) | 16 | 16
4 | CO[C@H]1/C=C/O[C@@]2(C)Oc3c(C)c(O)c4c(O)c(c(/C=N/N5CCN(C)CC5)c(O)c4c3C2=O)NC(=O)/C(C)=C\C=C\[C@H](C)[C@H](O)[C@@H](C)[C@@H](O)[C@@H](C)[C@H](OC(C)=O)[C@@H]1C [RIFAMPIN] | > 100 | – | –
5 | CN[C@@H]1[C@H](O[C@H]2[C@H](O[C@H]3[C@H](O)[C@@H](O)[C@H](N=C(N)N)[C@@H](O)[C@@H]3N=C(N)N)O[C@@H](C)[C@]2(O)C=O)O[C@@H](CO)[C@H](O)[C@H]1O [STREPTOMYCIN] | > 100 | – | –
